According to ChEMBL document CHEMBL4350959, “Design and Identification of a Novel, Functionally Subtype Selective GABAA Positive Allosteric Modulator (PF-06372865)” (J Med Chem, 2019):
Converted amounts (≈) assume the structure as drawn.

What was measured:
[1] = Lipophilicity, log D of the compound; assay type: physicochemical; details: octanol/water
Outline: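 LogD was either measured or calculated with an internal logD model.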

[2] = Oral bioavailability in rat; assay type: ADME, organism-based; details: in vivo
[3] = Volume of distribution at steady state in dog; assay type: ADME, Canis lupus familiaris; details: in vivo, read-out: Vdss
[4] = Oral bioavailability in dog; assay type: ADME, organism-based, Canis lupus familiaris; details: in vivo
[5] = Volume of distribution at steady state in rat; assay type: ADME; details: in vivo, read-out: Vdss
[6] = Solubility of the compound at pH 6.5; assay type: physicochemical; details: buffer
[7] = Permeability in RRCK cells; assay type: ADME, cell-based, Canis lupus familiaris, MDCKII-LE; details: dog, MDCK; read-out: permeability
Outline: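 Transcellular permeability across Ralph Russ canine kidney (RRCK) cell monolayers, reported as x10^-6 cm/sec.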

SMILES	logD [1]	other results
CCn1cnc2c(-c3ccc(F)c(-c4ccc(S(=O)(=O)CC)cc4Cl)c3)cnnc21	3.2	–
CC(=O)N1CC(Oc2cc(-c3cnnc4c3ncn4C(C)C)ccc2F)C1	1.6	–
CCn1cnc2c(-c3ccc(F)c(-c4ccc(C(=O)N(C)C)cc4)c3)cnnc21	2.5	–
Cc1cc(-c2cc(-c3cnnc4c3ncn4C(C)C)ccc2F)ccn1	3.1	–
CCn1cnc2c(-c3ccnc(Oc4cccc(S(=O)(=O)CC)c4)c3)cnnc21	1.6	–
CCn1cnc2c(-c3ccc(F)c(-c4cc5c(cc4OC)C(=O)N(C)C5)c3)cnnc21	2.6	bioavailability [2]: 76%; Vd [3]: 2.61 L/kg; bioavailability [4]: 43%; Vd [5]: 0.55 L/kg; solubility [6]: 15 µM (≈ 6.26 µg/mL); Papp [7]: 21 ×10⁻⁶ cm/s
CCn1cnc2c(-c3ccnc(OC)c3)cnnc21	1.5	–
CC(C)n1cnc2c(-c3ccc(F)c(Oc4ccc(C#N)cn4)c3)cnnc21	2.7	–
CCn1cnc2c(-c3ccc(F)c(-c4ccc(S(=O)(=O)CC)cc4)c3)cnnc21	2.9	–
N#Cc1ccc(Oc2cc(-c3cnnc4c3ncn4C3CC3)ccc2F)nc1	2.3	–
CCn1nnc2c(-c3ccc(F)c(-c4ccc(S(=O)(=O)CC)cc4)c3)cnnc21	3.3	–
CCn1cnc2c(-c3ccc(F)c(Oc4ccc(C#N)cn4)c3)cnnc21	2.3	–
CCn1cnc2c(-c3ccc(Cl)c(-c4ccc(S(=O)(=O)CC)cc4OC)c3)cnnc21	3.1	–
CCn1cnc2c(-c3ccc(F)c(-c4ccc(S(=O)(=O)C5CC5)cc4OC)c3)cnnc21	2.7	–
CCn1cnc2c(-c3ccc(F)c(-c4ccc(S(=O)(=O)C5COC5)cc4OC)c3)cnnc21	2.2	–
CCn1cnc2c(-c3ccc(F)c(OCc4ccccn4)c3)cnnc21	2.5	–
CCn1cnc2c(-c3ccc(F)c(-c4ccc5c(c4)C(=O)N(C)C5)c3)cnnc21	2.6	–

SMILES	logD [1]	other results
CCn1cnc2c(-c3ccc(F)c(-c4ccc(S(C)(=O)=O)cc4OC)c3)cnnc21	2.5	–
CCS(=O)(=O)c1ccc(-c2cc(-c3cnnc4c(OC)cnn34)ccc2F)cc1	2.8	–
Cc1cc(-c2cc(-c3cnnc4c3ncn4C3CC3)ccc2F)ccn1	2.9	–
CCn1cnc2c(-c3ccc(F)c(-c4ccc(S(=O)(=O)C(C)C)cc4OC)c3)cnnc21	3	–
CCn1cnc2c(-c3ccc(F)c(-c4cccc(C(=O)NC)c4)c3)cnnc21	2.8	–
CCn1cnc2c(-c3ccc(F)c(-c4cc(C(=O)NC)ccc4F)c3)cnnc21	3	–
CCc1cnn2c(-c3ccc(F)c(-c4ccc(S(=O)(=O)CC)cc4)c3)cnnc12	3.5	–
CCOc1cc(S(=O)(=O)CC)ccc1-c1cc(-c2cnnc3c2ncn3CC)ccc1F	3.3	–
CCn1cnc2c(-c3ccc(F)c(-c4ccc(S(=O)(=O)CC)cc4F)c3)cnnc21	2.6	–
CCc1cnn2c(-c3ccc(F)c(-c4ccc(S(=O)(=O)CC)cc4)c3)ccnc12	3.9	–
CCn1cnc2c(-c3ccc(F)c(Oc4cccc(S(=O)(=O)CC)c4)c3)cnnc21	2.3	–
CCn1cnc2c(-c3ccnc(Oc4ccccc4)c3)cnnc21	2.6	–
CCn1cnc2c(-c3ccc(F)c(-c4cccnc4)c3)cnnc21	2.6	–
CCn1cnc2c(-c3ccc(F)c(Oc4cnc(C#N)nc4)c3)cnnc21	2	–
CCn1cnc2c(-c3ccc(F)c(-c4ccc5c(c4)CN(C)C5=O)c3)cnnc21	2.7	–
CCn1cnc2c(-c3ccc(F)c(Oc4ccnc(C)c4)c3)cnnc21	2.6	–
CCn1cnc2c(-c3ccc(F)c(-c4ccc(S(=O)(=O)CC)cc4OC)c3)cnnc21 [DARIGABAT]	2.7	bioavailability [2]: 99%; Vd [3]: 3.4 L/kg; bioavailability [4]: 130%; Vd [5]: 2.1 L/kg; solubility [6]: 95 µM (≈ 41.8 µg/mL); Papp [7]: 17 ×10⁻⁶ cm/s
